ChEMBL document CHEMBL4196006, “Aryl thiosemicarbazones for the treatment of trypanosomatidic infections” (Eur J Med Chem, 2018)

Tests used:
[1] = system: Trypanosoma brucei; assay: Potentiation of methotrexate-induced antitrypanosomal activity against Trypanosoma brucei Lister 427 bloodstream form at 10 uM after 72 hrs by resazurin dye-based assay; assay type: functional
[2] = target: hERG (KCNH2) (Homo sapiens, UniProt Q12809); assay: Inhibition of human ERG at 10 uM incubated for 2 hrs by fluorescence polarisation assay relative to control
Chain of hERG (KCNH2) (Q12809 whole entry): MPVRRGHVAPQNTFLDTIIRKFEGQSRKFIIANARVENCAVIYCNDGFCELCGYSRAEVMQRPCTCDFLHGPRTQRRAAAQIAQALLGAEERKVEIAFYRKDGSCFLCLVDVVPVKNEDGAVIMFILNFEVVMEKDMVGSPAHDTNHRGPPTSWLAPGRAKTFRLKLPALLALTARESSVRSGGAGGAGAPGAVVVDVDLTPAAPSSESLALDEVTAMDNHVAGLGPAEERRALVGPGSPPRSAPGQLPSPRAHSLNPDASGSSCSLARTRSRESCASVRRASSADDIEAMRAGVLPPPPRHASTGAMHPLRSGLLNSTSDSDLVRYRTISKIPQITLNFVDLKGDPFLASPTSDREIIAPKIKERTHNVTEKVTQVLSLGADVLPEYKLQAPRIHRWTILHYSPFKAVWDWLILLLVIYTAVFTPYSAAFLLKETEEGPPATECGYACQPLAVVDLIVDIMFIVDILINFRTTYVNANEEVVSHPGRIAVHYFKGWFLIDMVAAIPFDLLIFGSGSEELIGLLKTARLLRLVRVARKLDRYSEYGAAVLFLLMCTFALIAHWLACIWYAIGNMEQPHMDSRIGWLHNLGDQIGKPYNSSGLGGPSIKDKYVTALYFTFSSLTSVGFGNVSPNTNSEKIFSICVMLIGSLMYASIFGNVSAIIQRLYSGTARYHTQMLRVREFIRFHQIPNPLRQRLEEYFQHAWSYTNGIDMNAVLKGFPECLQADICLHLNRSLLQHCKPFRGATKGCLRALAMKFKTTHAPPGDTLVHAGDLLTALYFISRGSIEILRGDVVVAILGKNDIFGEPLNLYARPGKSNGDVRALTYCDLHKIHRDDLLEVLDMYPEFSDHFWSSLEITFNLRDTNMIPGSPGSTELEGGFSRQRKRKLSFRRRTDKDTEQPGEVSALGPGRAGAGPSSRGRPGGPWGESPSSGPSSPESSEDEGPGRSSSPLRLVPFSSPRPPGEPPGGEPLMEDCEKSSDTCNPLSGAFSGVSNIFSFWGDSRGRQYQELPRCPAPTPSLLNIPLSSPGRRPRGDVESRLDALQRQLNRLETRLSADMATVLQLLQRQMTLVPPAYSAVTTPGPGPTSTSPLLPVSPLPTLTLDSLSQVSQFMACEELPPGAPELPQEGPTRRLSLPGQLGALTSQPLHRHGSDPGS

[3] = Cytotoxicity against human THP1 cells assessed as decrease in viable cells after 72 hrs by MTT assay; assay type: cell-based, THP-1; conditions: THP1 cells
Outline: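 THP-1-derived macrophages exposed to compounds for 72 h, tested at 100 μM or in dose-response; viability read by MTT colorimetric assay.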

[4] = system: Trypanosoma brucei; assay: Antitrypanosomal activity against Trypanosoma brucei Lister 427 bloodstream form at 30:1 methotrexate to test compound ratio after 72 hrs by resazurin dye-based assay; assay type: functional, organism-based; conditions: Lister 427, 72 h
[5] = system: Leishmania infantum; assay: Antileishmanial activity against Leishmania infantum amastigote form after 72 hrs by steady-Glo reagent based assay; assay type: functional, organism-based
Outline: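 Intramacrophage L. infantum amastigotes in THP-1-derived macrophages, tested at 50 μM or in dose-response. Plates held 72 h at 37 °C, 5% CO2. Medium was replaced by PBS, macrophages lysed, and parasites read by Steady-Glo luminescence. High-content imaging gave host cell number, infection ratio (infected/total cells) and parasites per infected cell. Values are means of at least two independent experiments.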

[6] = target: T1, CYP1A2 (Homo sapiens, UniProt P05177); assay: Inhibition of human microsomal CYP1A2 expressed in baculovirus infected BTI-TN-5B1-4 cells at 10 uM incubated for 30 mins by luciferase assay relative to control; assay type: ADME
T1 sequence (P05177 whole entry): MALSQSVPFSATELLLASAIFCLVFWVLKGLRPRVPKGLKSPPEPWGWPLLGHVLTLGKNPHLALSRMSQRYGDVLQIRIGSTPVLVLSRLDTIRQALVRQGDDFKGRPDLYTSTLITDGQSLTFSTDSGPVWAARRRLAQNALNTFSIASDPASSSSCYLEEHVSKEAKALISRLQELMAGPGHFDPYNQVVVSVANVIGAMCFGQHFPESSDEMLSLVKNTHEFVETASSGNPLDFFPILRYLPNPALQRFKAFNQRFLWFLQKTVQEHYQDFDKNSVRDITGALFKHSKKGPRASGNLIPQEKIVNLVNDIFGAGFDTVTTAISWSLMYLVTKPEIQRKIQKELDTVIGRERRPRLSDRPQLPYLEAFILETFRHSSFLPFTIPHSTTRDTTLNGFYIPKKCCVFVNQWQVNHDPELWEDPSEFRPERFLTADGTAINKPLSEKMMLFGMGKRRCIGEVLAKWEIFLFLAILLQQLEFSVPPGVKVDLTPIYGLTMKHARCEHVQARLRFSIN
Outline: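 CYP1A2, 2C9, 2C19, 2D6 and 3A4 in microsomes from baculovirus-infected insect cells, each with a P450-Glo luminogenic substrate. Inhibition read as loss of light; single-point at 10 μM, triplicate.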

[7] = Selectivity index, ratio of CC50 for human THP1 cells to EC50 for Leishmania infantum amastigote form; assay type: toxicity; conditions: read-out: Ratio CC50/EC50
Outline: (§1)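 Selectivity index = CC50 in the human host or cytotoxicity cell line divided by parasite EC50.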

[8] = Cytotoxicity against human U2OS cells assessed as decrease in viable cells after 72 hrs by cell number count in anti-T. cruzi high content imaging assay; conditions: U2OS cells
[9] = Cytotoxicity against human 786-O cells assessed as inhibition of mitochondrial viability at 10 uM after 6 hrs by CMXRos staining based assay relative to control; assay type: cell-based, 786-0; conditions: read-out: INH
Outline: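 Mitochondrial toxicity monitored by MitoTracker Red CMXRos uptake and high-content imaging; compound at 10 μM, triplicate.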

[10] = system: Trypanosoma brucei; assay: Potentiation of methotrexate-induced antitrypanosomal activity against Trypanosoma brucei Lister 427 bloodstream form assessed as dose reduction index for methotrexate at EC50 after 72 hrs by resazurin dye-based assay; assay type: functional
[11] = Selectivity index, ratio of CC50 for human U2OS cells to EC50 for Trypanosoma cruzi amastigote form; assay type: toxicity; conditions: read-out: Ratio CC50/EC50; outline: as §1
[12] = Selectivity ratio of EC50 for Trypanosoma cruzi amastigote form to EC50 for Trypanosoma brucei Lister 427 bloodstream form; assay type: functional
[13] = system: Trypanosoma brucei; assay: Antitrypanosomal activity against Trypanosoma brucei Lister 427 bloodstream form at 6:1 methotrexate to test compound ratio after 72 hrs by resazurin dye-based assay; assay type: functional, organism-based; conditions: Lister 427, 72 h

EC50 [4] | EC50 [5] | inhibition at 0.5 h, 10 µM [6] | EC50 [13] | Structure (SMILES) | PF [1] | inhibition at 2 h, 10 µM [2] | CC50 at 72 h [3] | selectivity ratio [7] | CC50 at 72 h [8] | cytotoxicity at 6 h, 10 µM [9] | Activity [10] | selectivity ratio [11] | Ratio EC50 [12]
0.11 µM | 6.14 µM | 26.8% | – | NC(=S)N/N=C/c1ccc(OCc2ccc(Cl)c(Cl)c2)cc1 | 0.8 | 2.4% | 82 µM | 13 | 72 µM | 23.4% | 6.56 | 55 | –
– | – | 64.7% | 0.59 µM | COc1ccc(-c2cccc(/C=N/NC(N)=S)c2)cc1OC | 0.81 | 22.4% | – | – | – | -13.1% | 6.36 | – | 4
